Measurements published in ChEMBL document CHEMBL1148787, “Novel substituted (pyridin-3-yl)phenyloxazolidinones: antibacterial agents with reduced activity against monoamine oxidase A and increased solubility” (J Med Chem, 2007).
≈ marks a conversion by molar mass, not a printed value.

How the values were obtained:
Staphylococcus aureus = test: Antibacterial activity against methicillin-susceptible Staphylococcus aureus AP601055; format: functional
Outline: (§1)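 CLSI broth microdilution, 64 to 0.06 µg/mL, 2% DMSO final. Media: S. aureus, Mueller Hinton broth; H. influenzae, MHB plus 0.5% yeast extract, 15 µg/mL hematin, 1.5 µg/mL NAD; S. pneumoniae, MHB plus 0.65% lysed horse blood. 35 °C, aerobic (S. aureus) or 5% CO2.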

Homo sapiens = species on record: Homo sapiens; test: Protein binding in human plasma; settings: read-out: PPB (converted)
Haemophilus influenzae = test: Antibacterial activity against Haemophilus influenzae ATCC 51907; format: functional; outline: as §1
Streptococcus pneumoniae [1] = test: Antibacterial activity against linezolid-resistant Streptococcus pneumoniae; format: functional
Outline: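 Broth microdilution per CLSI guidelines. Compounds were dissolved in 100% DMSO and diluted to 2% DMSO (v/v), 64 to 0.06 µg/mL, in 2.2% (w/v) Mueller Hinton broth with 0.65% (v/v) lysed horse blood. Plates were incubated at 35 °C in 5% CO2 and read at 620 nm.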

[2] = Solubility by nephelometric analysis; format: physicochemical
Outline: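 Nephelometry after diluting compounds into the MAO-A assay mixture (100 mM potassium phosphate, pH 7.4).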

Streptococcus pneumoniae [3] = test: Antibacterial activity against penicillin-susceptible Streptococcus pneumoniae AP671401; format: functional; outline: as §1
[4] = biological target: T1, Amine oxidase [flavin-containing] A (Homo sapiens, UniProt P21397); test: Inhibition of human liver MAOA expressed in yeast
T1 sequence (P21397 whole entry): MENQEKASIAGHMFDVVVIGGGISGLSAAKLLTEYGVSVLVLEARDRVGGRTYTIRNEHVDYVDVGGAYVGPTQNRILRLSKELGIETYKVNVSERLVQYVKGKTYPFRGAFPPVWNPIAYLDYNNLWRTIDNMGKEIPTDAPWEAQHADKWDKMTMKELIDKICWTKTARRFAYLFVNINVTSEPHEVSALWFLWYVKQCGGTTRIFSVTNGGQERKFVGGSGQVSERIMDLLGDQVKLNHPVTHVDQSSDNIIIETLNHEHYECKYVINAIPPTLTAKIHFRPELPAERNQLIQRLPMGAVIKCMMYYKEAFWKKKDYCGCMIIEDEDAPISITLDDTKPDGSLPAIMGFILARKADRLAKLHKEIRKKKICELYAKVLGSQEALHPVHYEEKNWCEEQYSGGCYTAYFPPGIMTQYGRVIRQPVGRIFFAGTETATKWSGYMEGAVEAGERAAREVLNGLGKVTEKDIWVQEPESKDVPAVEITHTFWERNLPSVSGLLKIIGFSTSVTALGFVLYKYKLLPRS

[5] = Clearance in Wistar rat at 10 mg/kg, iv; format: ADME, organism-based; design: dose 10 mg/kg, route intravenous; settings: in vivo
Outline: (§2)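 Groups of three Wistar Han rats; bolus injection via cannulated jugular vein at 2 or 10 mg/kg. Serial 200 µL whole-blood samples at time intervals; plasma levels by LC-MS/MS; parameters by noncompartmental analysis.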

[6] = AUC in Wistar rat at 10 mg/kg, iv; format: ADME, organism-based; design: dose 10 mg/kg, route intravenous; settings: plasma; outline: as §2
[7] = Volume of distribution in Wistar rat at 10 mg/kg, iv; format: ADME, organism-based; design: dose 10 mg/kg, route intravenous; settings: in vivo, read-out: Vdss; outline: as §2
[8] = Half life in Wistar rat at 10 mg/kg, iv; format: ADME, organism-based; design: dose 10 mg/kg, route intravenous; settings: in vivo; outline: as §2

SMILES | MIC (Staphylococcus aureus) | fraction unbound (Homo sapiens) | MIC (Haemophilus influenzae) | MIC (Streptococcus pneumoniae [1]) | solubility kinetic [2] | MIC (Streptococcus pneumoniae [3]) | Ki [4] | clearance [5] | AUC [6] | Vd [7] | half-life [8]
O=C(CCCN1CCOCC1)c1ccc(-c2ccc(N3C[C@H](Cn4ccnn4)OC3=O)cc2F)cn1 | 0.5 µg/mL (≈ 1.01 µM) | 0.35 | 4 µg/mL (≈ 8.09 µM) | 0.5 µg/mL (≈ 1.01 µM) | 100 µM (≈ 49.5 µg/mL) | 0.13 µg/mL (≈ 0.263 µM) | – | – | – | – | –
O=C(c1ccc(-c2ccc(N3C[C@H](Cn4ccnn4)OC3=O)cc2F)cn1)C1CNC1 | 8 µg/mL (≈ 18.9 µM) | – | 16 µg/mL (≈ 37.9 µM) | 4 µg/mL (≈ 9.47 µM) | 200 µM (≈ 84.5 µg/mL) | 1 µg/mL (≈ 2.37 µM) | 4.5 µM | – | – | – | –
CC(C)C(O)c1ccc(-c2ccc(N3C[C@H](Cn4ccnn4)OC3=O)cc2F)cn1 (stereo not given in full) | 0.5 µg/mL (≈ 1.22 µM) | – | 16 µg/mL (≈ 38.9 µM) | 2 µg/mL (≈ 4.86 µM) | > 400 µM | 0.25 µg/mL (≈ 0.608 µM) | 11.3 µM | – | – | – | –
CO[C@H](C)c1ccc(-c2ccc(N3C[C@H](Cn4ccnn4)OC3=O)cc2F)cn1 | 1 µg/mL (≈ 2.52 µM) | – | 8 µg/mL (≈ 20.1 µM) | 2 µg/mL (≈ 5.03 µM) | > 400 µM | 0.25 µg/mL (≈ 0.629 µM) | 3 µM | – | – | – | –
O=C(c1ccc(-c2ccc(N3C[C@H](Cn4ccnn4)OC3=O)cc2F)cn1)C1CCNCC1 | 0.5 µg/mL (≈ 1.11 µM) | – | 4 µg/mL (≈ 8.88 µM) | 0.5 µg/mL (≈ 1.11 µM) | 100 µM (≈ 45 µg/mL) | 0.13 µg/mL (≈ 0.289 µM) | > 44 µM | 38 mL/min/kg | 4000 ng·h/mL | 3.8 L/kg | 2.4 h
COCc1ccc(-c2ccc(N3C[C@H](Cn4ccnn4)OC3=O)cc2F)cn1 | 0.5 µg/mL (≈ 1.3 µM) | – | 4 µg/mL (≈ 10.4 µM) | 1 µg/mL (≈ 2.61 µM) | 100 µM (≈ 38.3 µg/mL) | 0.13 µg/mL (≈ 0.339 µM) | 1.7 µM | – | – | – | –
O=C1O[C@@H](Cn2ccnn2)CN1c1ccc(-c2ccc(C(O)C3CNC3)nc2)c(F)c1 (stereo not given in full) | 64 µg/mL (≈ 151 µM) | – | 64 µg/mL (≈ 151 µM) | > 64 µg/mL | > 400 µM | 16 µg/mL (≈ 37.7 µM) | 58 µM | – | – | – | –
C[C@@H](O)c1ccc(-c2ccc(N3C[C@H](Cn4ccnn4)OC3=O)cc2F)cn1 | 0.25 µg/mL (≈ 0.652 µM) | – | 2 µg/mL (≈ 5.22 µM) | 1 µg/mL (≈ 2.61 µM) | > 400 µM | < 0.06 µg/mL | 4.3 µM | – | – | – | –
CC(C)NCC(O)c1ccc(-c2ccc(N3C[C@H](Cn4ccnn4)OC3=O)cc2F)cn1 (stereo not given in full) | 4 µg/mL (≈ 9.08 µM) | – | 4 µg/mL (≈ 9.08 µM) | 2 µg/mL (≈ 4.54 µM) | > 400 µM | 0.5 µg/mL (≈ 1.14 µM) | > 178 µM | – | – | – | –
CN1CCN(CCCC(O)c2ccc(-c3ccc(N4C[C@H](Cn5ccnn5)OC4=O)cc3F)cn2)CC1 (stereo not given in full) | 2 µg/mL (≈ 3.92 µM) | – | 8 µg/mL (≈ 15.7 µM) | 1 µg/mL (≈ 1.96 µM) | > 400 µM | 0.25 µg/mL (≈ 0.491 µM) | 41 µM | – | – | – | –
O=C(Cn1ccnc1)c1ccc(-c2ccc(N3C[C@H](Cn4ccnn4)OC3=O)cc2F)cn1 | 0.25 µg/mL (≈ 0.559 µM) | – | 2 µg/mL (≈ 4.47 µM) | 0.5 µg/mL (≈ 1.12 µM) | 12.5 µM (≈ 5.59 µg/mL) | – | > 12 µM | – | – | – | –
CC(=O)c1ccc(-c2ccc(N3C[C@H](Cn4ccnn4)OC3=O)cc2F)cn1 | 0.25 µg/mL (≈ 0.656 µM) | – | 2 µg/mL (≈ 5.24 µM) | 0.5 µg/mL (≈ 1.31 µM) | 50 µM (≈ 19.1 µg/mL) | < 0.06 µg/mL | 0.7 µM | – | – | – | –
